The campaign covered roughly 360,000 compounds. About 220 (0.061%) were called active. This excerpt belongs to a sample that is enriched for actives. A number with no mark means an inactive call.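 The calls were made as follows: active = GFP/RFP ratio change of at least 30% with cell ATP level not reduced by more than half and red fluorescence within 50% of control; inactive = the rest, inconclusive results apart.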

The assay addresses Matrix metalloproteinase-14 (Homo sapiens) (UniProt P50281). Briefly: MT1-MMP activation inhibitors, cellular reporter – HT1080 RFP-PRO-GFP cells, GFP/RFP fluorescence, primary screen (AID 651647). To be noted: overnight, at 20 µM, active compounds read high, percent of plate control window, DMSO zero. In a few lines: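 Test system: HT1080 RFP-PRO-GFP cells; Benchmarks: DMSO and RFP-L50D-GFP cell wells; Timing: cells overnight before dosing, compound overnight, 37 °C, 5% CO2; Compound: one 20 µM compound dose with 1% DMSO; Read-out: GFP/RFP fluorescence ratio.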
In the case of `O=C(CCc1ccccc1F)N1CCN(c2ccccc2)CC1`, the GFP/RFP ratio change was -1.03%.

In the case of `O=C(Nc1ccccc1F)C1C2C=CC3(O2)C1C(=O)N(c1cccnc1)C3C(=O)NC1CCCCC1` (stereo not drawn), the GFP/RFP ratio change was 1.65%.

As to `CCCCCc1ccc(-c2ccc(C(=O)O)cc2)nc1`, the GFP/RFP ratio change is 0.418%.

Regarding `O=C(c1cc(Cl)cc(Cl)c1)N1CCC(=O)N(C(COCc2ccccc2)Cc2ccccc2)CC1` (stereo not drawn), the GFP/RFP ratio change was -5.95%.

Consider `CC(Sc1nncs1)C(=O)NCc1ccc2c(c1)OCO2` (stereo not drawn), for which the GFP/RFP ratio change is 2.24%.

As to `CCOC(=O)C1CCN(C(=O)Nc2ccc(C)c(Cl)c2)CC1`, the GFP/RFP ratio change is 2.62%.

Consider `Cc1cc2ccccc2n1CCNC(=O)COc1ccc2ccccc2c1`, for which the GFP/RFP ratio change is 30.8% (active).

On to `COc1ccc(NC(=O)C(C)N2c3cccc4cccc(c34)S2(=O)=O)c(OC)c1` (stereo not drawn), for which the GFP/RFP ratio change was 3.17%.

As for `Nc1ccc(Nc2ccccc2)cc1`, the GFP/RFP ratio change was 44% (active).

Consider `COC(=O)c1ccccc1Oc1c(F)c(F)nc(N2CCOCC2)c1F`, for which the GFP/RFP ratio change was 2.7%.

Regarding `CN(C)c1ccc(NC(=O)CN2C3CCCC2CC(NC(=O)c2ccccc2)C3)cc1` (stereo not drawn), the GFP/RFP ratio change is 6.85%.

With `CCOC(=O)N1CCC(c2cc(=O)n(-c3ccccc3)[nH]2)CC1`, the GFP/RFP ratio change was 9.16%.

With `COCCCNC(=O)CN1C(=O)CSc2ccc(S(=O)(=O)N3CCOCC3)cc21`, the GFP/RFP ratio change is -2.33%.

Take `O=C(COC(=O)C1CCN(S(=O)(=O)c2ccc3c(c2)OCCO3)CC1)Nc1ccccc1OC(F)F`: the GFP/RFP ratio change was -1.25%.

On to `Cc1ccc(CNC(=O)CC2Sc3ccccc3NC2=O)cc1` (stereo not drawn), for which the GFP/RFP ratio change was 0.784%.

As for `O=C(c1ccco1)N1CCN(C(=O)C2CC(c3ccc(F)cc3)=NO2)CC1` (stereo not drawn), the GFP/RFP ratio change is 1.83%.

Take `Cc1ccc(C(=O)Nc2nnc(C3=COCCO3)o2)cc1C`: the GFP/RFP ratio change was -0.926%.

On to `N#Cc1ccc(-c2nc3c(Cl)cc(C(F)(F)F)cn3c2Cc2ccccc2C(F)(F)F)cc1`, for which the GFP/RFP ratio change was 1.7%.

Consider `O=C1Nc2ccccc2NC(c2ccc3c(c2)OCO3)=C1N(Cc1ccc(F)cc1)C(=O)c1ccco1`, for which the GFP/RFP ratio change is 1.27%.

On to `COc1ccc2c(c1)C=CC1(O2)N(CCO)c2ccccc2C1(C)C` (stereo not drawn), for which the GFP/RFP ratio change was 52% (active).

Take `COc1cc(NC(=O)CCS(=O)(=O)c2ccc3c(c2)oc(=O)n3C)cc(OC)c1`: the GFP/RFP ratio change is 0.489%.

Turning to `Cc1cc(=O)oc2c1ccc1ccccc12`, the GFP/RFP ratio change is 0.0995%.

With `CN1c2ccc([N+](=O)[O-])cc2C(C)(C)C12C=Cc1cc(C(=O)O)ccc1O2` (stereo not drawn), the GFP/RFP ratio change was 0.611%.

Consider `CCc1ccc(-c2cc3c(=O)n(CC(=O)NCCCN4CCN(Cc5ccccc5)CC4)nc(C)n3n2)cc1`, for which the GFP/RFP ratio change is -3.13%.

In the case of `O=C(COC(=O)c1ccc(S(=O)(=O)N2CCCCCC2)cc1)Nc1ccccc1C(F)(F)F`, the GFP/RFP ratio change is -2.08%.

As to `CN(C)c1ccc(C=NCCc2ccc(S(N)(=O)=O)cc2)cc1`, the GFP/RFP ratio change is 3.81%.

As to `Cc1cc(-c2nnc(SCC(=O)Nc3ccc(S(N)(=O)=O)cc3)n2N)n[nH]1`, the GFP/RFP ratio change was -2.72%.

As to `O=C1CCC(C(=O)N2CCC(O)(c3ccccc3)CC2)CN1CCc1ccccc1` (stereo not drawn), the GFP/RFP ratio change is -2.93%.

For `CC(=O)c1cc2c(cc1NC(=O)CN1CCCCCC1)OCO2`, the GFP/RFP ratio change was -5.12%.

For `CC[N+]1(CC)CC2=Cc3ccccc3CC2C1` (stereo not drawn), the GFP/RFP ratio change was 0.892%.

With `O=S(=O)(Nc1ncccn1)c1ccc(NS(=O)(=O)c2cccc(Cl)c2Cl)cc1`, the GFP/RFP ratio change was -0.508%.

For the compound `O=C(Cn1cnc2cc([N+](=O)[O-])ccc2c1=O)NC(=O)NCc1ccccc1`, the GFP/RFP ratio change is 1.03%.

Take `Cc1ccc(NC(=O)CSc2nnc(CNC(=O)c3ccccc3F)o2)cc1Cl`: the GFP/RFP ratio change is 3.87%.
